In general, IC50 refers to the concentration that gives 50% inhibition. Read a high IC50 as weaker potency.

Our source for the Activity, IC50 and viability values is ChEMBL document CHEMBL1152814, “Novel cyano- and amidinobenzothiazole derivatives: synthesis, antitumor evaluation, and X-ray and quantitative structure-activity relationship (QSAR) analysis” (J Med Chem, 2009).

SMILES strings stand for the structures. The source made the active and inactive calls. The rule behind the calls is not given here.

For assay [1], the system named is NCI-H460. In words: Cell cycle arrest in human H460 cells assessed as increase in percentage of cells in sub-G1 phase at 5 to 50 uM after 24 hrs using propidium iodide staining by FACS. In kind it is functional, cell-based. Summed up: (§1)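 H 460 cells seeded at 2 × 10⁵/well and treated after overnight incubation with 5, 10 or 50 µM for 24 or 48 h. Attached and floating cells were pooled, fixed in 70% ethanol, treated with 0.2 µg/µL RNase A (37 °C, 15 min) and stained with 50 µg/mL propidium iodide. Flow cytometry counted 20000 events, in duplicate across two independent experiments.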

The subject of a further assay is SW-620. In words: Antiproliferative activity against human SW620 cells after 72 hrs by MTT assay. In kind it is functional, cell-based. The conditions noted are these: SW-620, 72 h. Summed up: (§2)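 Monolayers in DMEM with 10% FBS, 2 mM L-glutamine, penicillin/streptomycin, 37 °C, 5% CO2. Seeded at 3 × 10³ to 6 × 10³ cells/well on day 0. Agents added the next day in five 10-fold dilutions (10^-8–10^-4 mol/L), with a DMSO solvent control (max 0.25%). MTT read at 570 nm after 72 h. Quadruplicate points, three experiments. IC50 is the concentration giving 50% growth inhibition.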
In general terms: Formazan colour is commonly taken as a measure of viable cells.

The test system of a further assay is MCF7. In words: Antiproliferative activity against human MCF7 cells after 72 hrs by MTT assay. The conditions noted are these: MCF7, 72 h. In kind it is functional, cell-based. Summed up: as §2
Assay [2] relates to NCI-H460. In words: Cell cycle arrest in human H460 cells assessed as reduction of percentage of cells in S phase at 5 to 50 uM after 24 hrs using propidium iodide staining by FACS. It counts as functional, cell-based. Summed up: as §1
Assay [3] relates to NCI-H460. In words: Induction of apoptosis in human H460 cells assessed as early apoptotic cells after 48 hrs using annexin V staining by FACS. In kind it is functional, cell-based. Summed up: (§3)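 H 460 cells seeded at 2 × 10⁵/well and exposed for 48 h (5, 10 or 50 µM) against a vehicle control. Floating and attached cells were pooled and washed in binding buffer (10 mM HEPES, 140 mM NaCl, 2.5 mM CaCl2, pH 7.4). They were stained 20 min with annexin V Alexa Fluor 488 and 1 µg/mL 7-AAD, then read by flow cytometry. Quadrants: viable, early apoptotic, late apoptotic.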
For orientation: Flow cytometry measures light scatter and fluorescence of single cells or particles in a stream.

Assay [4] deals with NCI-H460. In words: Induction of apoptosis in human H460 cells assessed as viable cells at 5 uM after 48 hrs using annexin V staining by FACS. In kind it is functional. The conditions noted are these: NCI-H460, 48 h, read-out: Activity. Summed up: as §3
Assay [5] deals with NCI-H460. In words: Induction of apoptosis in human H460 cells assessed as early apoptotic cells at 5 uM after 48 hrs using annexin V staining by FACS. In kind it is functional. Summed up:
as §3

The test system of assay [6] is NCI-H460. In words: Induction of apoptosis in human H460 cells assessed as late apoptotic cells after 48 hrs using annexin V staining by FACS. In kind it is functional, cell-based. Summed up:
as §3

In assay [7] the test system is NCI-H460. In words: Induction of apoptosis in human H460 cells assessed as late apoptotic cells at 10 uM after 48 hrs using annexin V staining by FACS. In kind it is functional. Summed up:
as §3

Assay [8] has as its system NCI-H460. In words: Induction of apoptosis in human H460 cells assessed as viable cells at 10 uM after 48 hrs using annexin V staining by FACS. It counts as functional. As to conditions: NCI-H460, 48 h, read-out: Activity. Summed up: as §3
In assay [9] the test system is NCI-H460. In words: Antiproliferative activity against human H460 cells after 72 hrs by MTT assay. In kind it is functional, cell-based. The conditions noted are these: NCI-H460, 72 h. Summed up:
as §2

The subject of assay [10] is NCI-H460. In words: Cell cycle arrest in human H460 cells assessed as reduction of percentage of cells in S phase at 5 to 50 uM after 48 hrs using propidium iodide staining by FACS. In kind it is functional, cell-based. Summed up: as §1
The test system of assay [11] is NCI-H460. As to the kind of experiment: Induction of apoptosis in human H460 cells assessed as early apoptotic cells at 10 uM after 48 hrs using annexin V staining by FACS. It counts as functional. Summed up: as §3
Assay [12] relates to NCI-H460. As to the kind of experiment: Induction of apoptosis in human H460 cells at 50 uM after 24 hrs. In kind it is functional.
Assay [13] concerns NCI-H460. In words: Induction of apoptosis in human H460 cells assessed as late apoptotic cells at 5 uM after 48 hrs using annexin V staining by FACS. In kind it is functional. Summed up: as §3
Assay [14] deals with NCI-H460. In words: Induction of apoptosis in human H460 cells assessed as complete cell death at 50 uM after 48 hrs. In kind it is functional, cell-based.
For assay [15], the system named is NCI-H460. In words: Induction of apoptosis in human H460 cells assessed as viable cells after 48 hrs using annexin V staining by FACS. It counts as functional, cell-based. Summed up:
as §3

The test system of a further assay is HeLa. In words: Antiproliferative activity against human HeLa cells after 72 hrs by MTT assay. In kind it is functional, cell-based. Summed up:
as §2

In assay [16] the test system is NCI-H460. As to the kind of experiment: Cell cycle arrest in human H460 cells assessed as increase in percentage of cells in sub-G1 phase at 5 to 50 uM after 48 hrs using propidium iodide staining by FACS. It counts as functional, cell-based. Summed up:
as §1

Another assay concerns MIA PaCa-2. As to the kind of experiment: Antiproliferative activity against human MIAPaCa2 cells after 72 hrs by MTT assay. In kind it is functional, cell-based. The conditions noted are these: MIA PaCa-2, 72 h. Summed up:
as §2

The nature of assay [17]: Antiproliferative activity against human WI38 cells after 72 hrs by MTT assay. In kind it is cell-based. As to conditions: WI-38, 72 h. Summed up:
as §2

The subject of assay [18] is NCI-H460. In words: Induction of apoptosis in human H460 cells assessed as late apoptotic cells at 50 uM after 48 hrs using annexin V staining by FACS. In kind it is functional. Summed up:
as §3

For assay [19], the system named is NCI-H460. In words: Cell cycle arrest in human H460 cells assessed as induction of G2 phase delay at 50 uM after 24 hrs using propidium iodide staining by FACS. In kind it is functional, cell-based. Summed up: as §1
The test system of assay [20] is NCI-H460. As to the kind of experiment: Cell cycle arrest in human H460 cells assessed as reduction of percentage of cells in S phase at 50 uM after 24 hrs using propidium iodide staining by FACS. In kind it is functional, cell-based. Summed up:
as §1

The subject of assay [21] is NCI-H460. As to the kind of experiment: Cell cycle arrest in human H460 cells assessed as increase in percentage of cells in G1 phase at 10 uM after 24 hrs using propidium iodide staining by FACS. In kind it is functional, cell-based. Summed up: as §1
Assay [22] relates to NCI-H460. As to the kind of experiment: Induction of apoptosis in human H460 cells assessed as early apoptotic cells at 50 uM after 48 hrs using annexin V staining by FACS. It counts as functional. Summed up: as §3
In assay [23] the test system is NCI-H460. As to the kind of experiment: Cell cycle arrest in human H460 cells assessed as induction of G2 phase delay at 50 uM after 48 hrs using propidium iodide staining by FACS. In kind it is functional, cell-based. Summed up:
as §1

Assay [24] has as its system NCI-H460. In words: Cell cycle arrest in human H460 cells assessed as induction of G1 phase delay at 50 uM after 48 hrs using propidium iodide staining by FACS. It counts as functional, cell-based. Summed up:
as §1

Assay [25] relates to NCI-H460. In words: Cell cycle arrest in human H460 cells assessed as reduction of percentage of cells in S phase at 50 uM after 48 hrs using propidium iodide staining by FACS. In kind it is functional, cell-based. Summed up:
as §1

Assay [26] deals with NCI-H460. In words: Induction of apoptosis in human H460 cells assessed as viable cells at 50 uM after 48 hrs using annexin V staining by FACS. It counts as functional. The conditions noted are these: NCI-H460, 48 h, read-out: Activity. Summed up: as §3
Assay [27] has as its system NCI-H460. In words: Cell cycle arrest in human H460 cells assessed as increase in percentage of cells in G1 phase at 10 uM after 48 hrs using propidium iodide staining by FACS. It counts as functional, cell-based. Summed up: as §1
In assay [28] the test system is NCI-H460. As to the kind of experiment: Cell cycle arrest in human H460 cells assessed as induction of G1 phase delay at 50 uM after 24 hrs using propidium iodide staining by FACS. It counts as functional, cell-based. Summed up:
as §1

Consider `Cc1cccc(Nc2nc3ccc(C(=N)NC(C)C)cc3s2)n1.Cl.Cl`, for which the outcome with NCI-H460 [1], in the assay with NCI-H460 [2], in the assay on NCI-H460 [10], with NCI-H460 [14] and in the assay with NCI-H460 [16] was Active. Further, the 50% inhibitory concentration (IC50) in the assay with SW-620 amounted to 9 µM; in the assay with MCF7 it was 3 µM; with NCI-H460 [9], 3 µM; in the assay on HeLa, 4 µM; in the assay with MIA PaCa-2, 3 µM; in assay [17], 19 µM. Further, the Activity entry is “Dose-dependent effect” in the assay with NCI-H460 [3]; 12.24% in the assay with NCI-H460 [5]; “Dose-dependent effect” in the assay with NCI-H460 [6]; 3.75% with NCI-H460 [7]; 16.43% in the assay on NCI-H460 [11]; 40% with NCI-H460 [12]. The Activity with NCI-H460 [13] was 3.37%; in the assay with NCI-H460 [15], “Dose-dependent effect”. The viability at 5 µM in the assay with NCI-H460 [4] is 83.1%. The viability at 10 µM with NCI-H460 [8] amounted to 77.7%.

`Cc1ccc(Nc2nc3ccc(C(=N)NC(C)C)cc3s2)nc1.Cl.Cl`: the IC50 with SW-620 came out at 12 µM; in the assay on MCF7, 8 µM; in the assay on NCI-H460 [9], 15 µM; in the assay on HeLa, 12 µM; with MIA PaCa-2, 14 µM; in assay [17] it was 31 µM. Besides, the outcome with NCI-H460 [2], with NCI-H460 [19], with NCI-H460 [20], in the assay with NCI-H460 [10], with NCI-H460 [23] and in the assay on NCI-H460 [24] was Active. Further, the outcome with NCI-H460 [25] and in the assay with NCI-H460 [28] was Active. Also, the Activity entry was “Dose-dependent effect” in the assay with NCI-H460 [3]; 2.39% in the assay with NCI-H460 [18]; “Dose-dependent effect” in the assay with NCI-H460 [6]; 13.58% in the assay with NCI-H460 [22]; “Dose-dependent effect” in the assay with NCI-H460 [15]. The result with NCI-H460 [21] and in the assay on NCI-H460 [27] was inactive. Further, the viability at 50 µM in the assay with NCI-H460 [26] was determined as 83.2%.
